Laboratory results as given in ChEMBL document CHEMBL4364265, “Oridonin derivatives as potential anticancer drug candidates triggering apoptosis through mitochondrial pathway in the liver cancer cells” (Eur J Med Chem, 2019).
Calls of active or inactive are those of the source. No cut-off for these calls is given here.

Legend:
[1] = system: HepG2; test: Induction of cell cycle arrest in human HepG2 cells assessed as accumulation at G2 phase at 0.5 uM incubated for 24 hrs by PI staining based flow cytometric analysis (reference value: 25.55%); type: functional
[2] = system: HepG2; test: Induction of apoptosis in human HepG2 cells assessed as necrotic cells at 0.5 uM incubated for 24 hrs by annexin V staining based cell counting method (reference value: 3.40%); type: functional
[3] = system: PLC-PRF-5; test: Induction of apoptosis in human PLC/PRF/5 cells assessed as necrotic cells at 0.5 uM incubated for 24 hrs by annexin V staining based cell counting method (reference value: 0.59%); type: functional
[4] = system: HepG2; test: Antiproliferative activity against human HepG2 cells incubated for 72 hrs by CCK8 cells; type: functional, cell-based; conditions: HepG2, 72 h
In short: (§1)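 CCK-8 proliferation assay. 10,000 cells per well were preincubated 24 h at 37 °C with 5% CO2, then given compound dissolved in DMSO and incubated 72 h. CCK-8 was added for 4 h and absorbance read at 450 nm. IC50 was taken from dose-response curves as mean ± SEM of at least three independent experiments, with paclitaxel as positive control. HepG2 and L-O2 were grown in DMEM/10% FBS; A549 and RPMI-8226 in RPMI 1640/10% FBS.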

[5] = system: PLC-PRF-5; test: Inhibition of colony formation in human PLC/PRF/5 cells at 0.5 uM incubated for 10 days by crystal violet staining based microscopic method relative to control; type: functional; conditions: PLC-PRF-5, 240 h
In short: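 Five hundred cells plated per 30 mm dish and left 12 h. Medium with compound was added (0, 0.1, 0.5, 1 µM) or DMSO as negative control, and cells grew 10 days. Colonies were fixed in methanol 15 min, stained with 0.1% crystal violet 15 min, photographed and counted. Colony size was checked by microscope. Relative colony number is mean ± SD of ≥3 independent experiments.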

[6] = system: HepG2; test: Induction of apoptosis in human HepG2 cells assessed as late apoptotic cells at 1 uM incubated for 24 hrs by annexin V staining based cell counting method (reference value: 5.65%); type: functional
[7] = system: PLC-PRF-5; test: Induction of apoptosis in human PLC/PRF/5 cells assessed as late apoptotic cells at 0.25 uM incubated for 24 hrs by annexin V staining based cell counting method (reference value: 4.81%); type: functional
[8] = system: L02; test: Cytotoxicity against human LO2 cells incubated for 72 hrs by CCK8 cells; type: cell-based; conditions: L02, 72 h; in short: as §1
[9] = system: PLC-PRF-5; test: Induction of apoptosis in human PLC/PRF/5 cells assessed as down regulation of Bcl2 protein expression level incubated for 24 hrs by Western blot analysis; type: functional, cell-based
In short: (§2)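 Cells were treated 24 h in DMEM with 0, 0.25, 0.5, 1.0 or 1.25 µM compound. Adherent and floating cells were lysed in RIPA on ice and protein measured by BCA. Equal protein was run on 7.5–12.5% SDS-PAGE and transferred to PVDF. Membranes were blocked in 5% milk/PBST, incubated with primary antibody overnight at 4 °C, and detected by ECL.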

[10] = system: HepG2; test: Induction of apoptosis in human HepG2 cells assessed as live cells at 0.5 uM incubated for 24 hrs by annexin V staining based cell counting method (reference value: 87.35%); type: functional
[11] = system: HepG2; test: Induction of apoptosis in human HepG2 cells assessed as upregulation of Bax protein expression level incubated for 24 hrs by Western blot analysis; type: functional, cell-based; in short: as §2
[12] = system: HepG2; test: Induction of cell cycle arrest in human HepG2 cells assessed as accumulation at S phase at 0.5 uM incubated for 24 hrs by PI staining based flow cytometric analysis (reference value: 35.46%); type: functional
[13] = system: PLC-PRF-5; test: Induction of cell cycle arrest in human PLC/PRF/5 cells assessed as accumulation at G2 phase at 0.25 uM incubated for 24 hrs by PI staining based flow cytometric analysis (reference value: 18.05%); type: functional
[14] = system: PLC-PRF-5; test: Induction of cell cycle arrest in human PLC/PRF/5 cells assessed as accumulation at G1 phase at 1 uM incubated for 24 hrs by PI staining based flow cytometric analysis (reference value: 34.78%); type: functional
[15] = system: HepG2; test: Induction of apoptosis in human HepG2 cells assessed as down regulation of Bcl2 protein expression level incubated for 24 hrs by Western blot analysis; type: functional, cell-based; in short: as §2
[16] = system: HepG2; test: Induction of apoptosis in human HepG2 cells assessed as shrunken chromatin at 0.25 to 1 uM incubated for 24 hrs by Hoechst 33258 dye based fluorescence microscopic method; type: functional, cell-based
In short: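 About 2 × 10^4 cells per well were plated overnight and treated 24 h with 0, 0.25, 0.5 or 1 µM compound. Cells were fixed in 4% paraformaldehyde for 30 min at room temperature, stained with 20 µg/mL Hoechst 33258 for 20 min at 37 °C, and imaged by fluorescence microscopy.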

[17] = system: HepG2; test: Induction of apoptosis in human HepG2 cells assessed as early apoptotic cells at 1 uM incubated for 24 hrs by annexin V staining based cell counting method (reference value: 3.60%); type: functional
[18] = system: HepG2; test: Induction of cell cycle arrest in human HepG2 cells assessed as accumulation at G2 phase at 1 uM incubated for 24 hrs by PI staining based flow cytometric analysis (reference value: 25.55%); type: functional
[19] = system: A549; test: Antiproliferative activity against human A549 cells incubated for 72 hrs by CCK8 cells; type: functional, cell-based; conditions: A549, 72 h; in short: as §1
[20] = system: PLC-PRF-5; test: Induction of apoptosis in human PLC/PRF/5 cells assessed as necrotic cells at 0.25 uM incubated for 24 hrs by annexin V staining based cell counting method (reference value: 0.59%); type: functional
[21] = system: HepG2; test: Induction of cell cycle arrest in human HepG2 cells assessed as accumulation at S phase at 0.25 uM incubated for 24 hrs by PI staining based flow cytometric analysis (reference value: 35.46%); type: functional
[22] = system: PLC-PRF-5; test: Induction of apoptosis in human PLC/PRF/5 cells assessed as early apoptotic cells at 0.5 uM incubated for 24 hrs by annexin V staining based cell counting method (reference value: 5.65%); type: functional
[23] = system: HepG2; test: Induction of apoptosis in human HepG2 cells assessed as necrotic cells at 0.25 uM incubated for 24 hrs by annexin V staining based cell counting method (reference value: 3.40%); type: functional
[24] = system: HepG2; test: Induction of apoptosis in human HepG2 cells assessed as late apoptotic cells at 0.25 uM incubated for 24 hrs by annexin V staining based cell counting method (reference value: 5.65%); type: functional
[25] = system: HepG2; test: Induction of cell cycle arrest in human HepG2 cells assessed as accumulation at G1 phase at 0.5 uM incubated for 24 hrs by PI staining based flow cytometric analysis (reference value: 37.06%); type: functional

C=C1C(=O)[C@]23[C@H](OC(=O)/C=C/c4ccc(OC)cc4)[C@H]1CC[C@H]2[C@@]12CO[C@]3(O)[C@@H](O)[C@@H]1C(C)(C)CC[C@@H]2O
Activity [1]: 23.84%
Activity [2]: 5.75%
Activity [3]: 0.82%
IC50 [4]: 1360 nM
inhibition at 0.5 µM [5]: 100%
Activity [6]: 20.7%
Activity [7]: 9.14%
IC50 [8]: 1470 nM
Activity [9]: Dose-dependent effect
Activity [10]: 77.75%
Activity [11]: Dose-dependent effect
Activity [12]: 34.53%
Activity [13]: 12.59%
Activity [14]: 45.41%
Activity [15]: Dose-dependent effect
Activity [16]: Active
Activity [17]: 21.8%
Activity [18]: 22.67%
IC50 [19]: 12000 nM
Activity [20]: 0.91%
Activity [21]: 33.94%
Activity [22]: 16.04%
Activity [23]: 7.05%
Activity [24]: 5.7%
Activity [25]: 39.07%
